# Source: article PMC8290212 (Bioorganic & medicinal chemistry letters, 2019)
# Entries after “also recorded” stand apart in the source; their conditions may differ. Like-named read-outs stand apart in the source and are kept apart here. Marks after values point to notes of the source that are not given here.
# Columns and labels:
# [1] = system: Influenza A virus H1N1, Influenza A/California/7/2009; format: cell-based
# [2] = system: Influenza A virus H5N1, Influenza A/Vietnam/1203/2004 × A/PR/8/34 (recombinant H5N1); test: microbe, parasite or virus in culture; format: cell-based; settings: H5N1|PR/8, MDCK
# [3] = system: MDCK cells
# [4] = system: A/PR/8/34 strain of influenza A virus (H1N1); format: cell-based
# [5] = system: NS1-pYES yeast strain; test: Yeast-based NS1 assay: reversal of NS1-induced slow-growth phenotype; format: cell-based; settings: for restoration of yeast growth (reversal of slow growth phenotype): NS1-pYES strain, 50 μM, 22, 42 and 60 h
# [6] = system: IFN-β mRNA; test: RT-PCR analysis of IFN-β mRNA in MDCK cells; format: cell-based; settings: MDCK infected with A/PR/8/34, MOI 2, 20 μM, 6 h
# In short: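 MDCK cells infected with influenza A/PR/8/34 (MOI 2) and incubated with test compound (20 μM) for 6 h, then harvested. IFN-β mRNA detected by RT-PCR, with β-actin mRNA as reference. Poly(I:C)-induced cells were the positive control for IFN-β induction and RT-PCR. Uninfected cells received the same drug treatment and RT-PCR in parallel.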
# [7] = microsomes; for Mouse Liver Microsomal Stability (% remaining) 0 min: 0 h; for Mouse Liver Microsomal Stability (% remaining) 15 min: 0.25 h; for Mouse Liver Microsomal Stability (% remaining) 30 min: 0.5 h
# [8] = in vitro; settings: dog
# [9] = in vitro; settings: human, Caco-2, Efflux Ratio
# [10] = system: Caco-2 monolayer; settings: human, Caco-2, 2 h
# [11] = Mouse liver microsomal stability
SMILES,EC50 [1],EC50 [2] [µM],dose response in the TCID50 assay [4],restoration of yeast growth (reversal of slow growth phenotype) [5],restoration of IFN-β mRNA levels in infected cells [6],Mouse Liver Microsomal Stability (% remaining) 0 min [7] [% remaining],Mouse Liver Microsomal Stability (% remaining) 15 min [7] [% remaining],Mouse Liver Microsomal Stability (% remaining) 30 min [7] [% remaining],CC50 [8] [µM],further results
CCOc1cc(-c2c(C#N)c(O)nc3c2c(C)nn3-c2ccc(F)cc2)ccc1O [Compound 1],single digit micromolar,28.5,–,–,–,–,–,–,–,Cytotoxicity towards host MDCK cells [3]: without toxicity
Cc1ccc(-n2nc(C)c3c(-c4ccc(O)c(O)c4)c(C#N)c(N)nc32)cc1C [Compound 4],single digit micromolar,–,successfully decreased viral titer with increasing concentration,show the same behavior,significantly restored IFN-β mRNA levels,100,78,64,24.5,–
Cc1nn(-c2ccc(Cl)cc2)c2nc(N)c(C#N)c(-c3ccc(O)c(O)c3)c12 [Compound 6],–,–,successfully decreased viral titer with increasing concentration,show the same behavior,significantly restored IFN-β mRNA levels,100,93,90,24.5,efflux ratio at 2 h [9]: 7.78
COc1cc(-c2c(C#N)c(N)nc3c2c(C)nn3-c2ccc(F)cc2)ccc1O [Compound 10],single digit micromolar,3.6,successfully decreased viral titer with increasing concentration,show the same behavior,significantly restored IFN-β mRNA levels,100,74,60,24.7,–
COc1cc(-c2ccnc3c2c(C)nn3-c2ccc(C(F)(F)F)cc2)ccc1O [Compound 32],sub-micromolar,–,successfully decreased viral titer with increasing concentration,reversal of the slow growth phenotype; also recorded: reversed,significantly restored IFN-β mRNA levels,100,66,45,19.8,"selectivity index (SI) [4]: greater than 100 fold; viral suppression (TCID50) [4]: 3 log units; acute toxicity in yeast assay ([5]; 50 μM): does not display acute toxicity; restoration of IFN-β mRNA levels in infected cells ([6]; listed as C00006): Restores IFN-β mRNA levels; Cytotoxicity towards host MDCK cells ([3]; dog): did not affect cell viability at 5, 10, 50 and 100 μM; Efflux Ratio [10]: 1.20^b; efflux ratio at 2 h [9]: 2.29"
COc1cc(-c2ccnc3c2c(C)nn3-c2cccc(C(F)(F)F)c2)ccc1O [Compound 33],–,–,–,show the same behavior,–,–,–,–,24.5,Mouse Liver Microsomal Stability (% remaining) 0 min ([11]; 0 min): 100 % remaining; Mouse Liver Microsomal Stability (% remaining) 15 min ([11]; 15 min): 25 % remaining; Mouse Liver Microsomal Stability (% remaining) 30 min ([11]; 30 min): 16 % remaining
COc1cccc(-c2ccnc3c2c(C)nn3-c2ccc(F)cc2)c1 [Compound 37],–,–,–,–,–,–,–,–,–,Cytotoxicity towards host MDCK cells [3]: exhibited cytotoxicity
"NC(=O)c1ncn([C@@H]2O[C@H](CO)[C@@H](O)[C@H]2O)n1 [Ribavirin, reference compound]",–,32.2,–,–,–,–,–,–,–,–
